# Measured values as given in ChEMBL document CHEMBL1806361, “Discovery of potent, selective, and orally bioavailable quinoline-based dipeptidyl peptidase IV inhibitors targeting Lys554” (Bioorg Med Chem, 2011).
# Assays:
# [1] = test system: Rattus norvegicus; assay: Oral bioavailability in rat at 1 mg/kg by LC/MS/MS; type: ADME, organism-based; settings: in vivo
# Summary of the method: (§1)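 Compound given orally at 1.0 mg/kg and intravenously at 0.1 mg/kg to rats and dogs. Blood sampled after dosing and spun to plasma. Plasma deproteinized with acetonitrile containing internal standard, then centrifuged. Supernatant diluted in 0.01 M ammonium acetate and spun again before LC/MS/MS quantitation. Values are means and SD of three experiments.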
# [2] = Volume of distribution at steady state in rat at 1 mg/kg, po and 0.1 mg/kg, iv by LC/MS/MS; type: ADME, organism-based; settings: in vivo, read-out: Vdss; summary of the method: as §1
# [3] = test system: Canis familiaris; assay: AUC in dog at 1 mg/kg, po by LC/MS/MS; type: ADME, organism-based, Canis lupus familiaris, Plasma; parameters: dose 1 mg/kg, route oral; settings: in vivo; summary of the method: as §1
# [4] = Metabolic stability in dog liver microsomes at 1 uM after 60 mins by HPLC with UV detectors in presence of NADPH; type: ADME, Canis lupus familiaris, Microsome; settings: read-out: Stability
# Summary of the method: (§2)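 Hepatic microsomes (0.2 mg protein/mL final) and compound (1 µM final) were mixed on ice. Reaction started with NADPH, run 60 min at 37 °C, and stopped with ice-cold acetonitrile. Zero-time controls were quenched before compound addition.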
# [5] = test system: Canis familiaris; assay: Oral bioavailability in dog at 1 mg/kg by LC/MS/MS; type: ADME, organism-based, Canis lupus familiaris; settings: in vivo; summary of the method: as §1
# [6] = Metabolic stability in human liver microsomes at 1 uM after 60 mins by HPLC with UV detectors in presence of NADPH; type: ADME, Microsome; settings: read-out: Stability; summary of the method: as §2
# [7] = test system: Rattus norvegicus; assay: AUC in rat at 1 mg/kg, po by LC/MS/MS; type: ADME, organism-based, Plasma; parameters: dose 1 mg/kg, route oral; settings: in vivo; summary of the method: as §1
# [8] = Solubility of the compound in water at pH 6.8 by HPLC analysis; type: physicochemical
# [9] = Metabolic stability in rat liver microsomes at 1 uM after 60 mins by HPLC with UV detectors in presence of NADPH; type: ADME, Microsome; settings: read-out: Stability; summary of the method: as §2
# [10] = Volume of distribution at steady state in dog at 1 mg/kg, po and 0.1 mg/kg, iv by LC/MS/MS; type: ADME, organism-based, Canis lupus familiaris; settings: in vivo, read-out: Vdss; summary of the method: as §1
structure (smiles),measurement,setting,value
Cc1ccc(-c2c(CN)c(CC(C)C)nc3ccc(N4CC(=O)NCC4=O)cc23)cc1.Cl.Cl,F,[1],8%
same,Vd,[2],10.7 L/kg
same,AUC,[3],1410 ng·h/mL
same,microsomal CLint at 1 µM,[4],2 µL/min/mg
same,F,[5],49.2%
same,microsomal CLint at 1 µM,[6],16 µL/min/mg
same,AUC,[7],28.5 ng·h/mL
same,solubility,[8],> 5000 µg/mL
same,microsomal CLint at 1 µM,[9],96 µL/min/mg
same,Vd,[10],1.49 L/kg
